From ChEMBL document CHEMBL1153209, “Synthesis and biological activity of a potent and orally bioavailable SCD inhibitor (MF-438)” (Bioorg Med Chem Lett, 2010)

How the values were obtained:
Acyl-CoA desaturase 1 = target: T1, Acyl-CoA desaturase 1 (Rattus norvegicus, UniProt P07308); experiment: Inhibition of SCD1 in rat liver microsomes; set-up: species or system Microsome
T1 sequence (P07308 whole entry): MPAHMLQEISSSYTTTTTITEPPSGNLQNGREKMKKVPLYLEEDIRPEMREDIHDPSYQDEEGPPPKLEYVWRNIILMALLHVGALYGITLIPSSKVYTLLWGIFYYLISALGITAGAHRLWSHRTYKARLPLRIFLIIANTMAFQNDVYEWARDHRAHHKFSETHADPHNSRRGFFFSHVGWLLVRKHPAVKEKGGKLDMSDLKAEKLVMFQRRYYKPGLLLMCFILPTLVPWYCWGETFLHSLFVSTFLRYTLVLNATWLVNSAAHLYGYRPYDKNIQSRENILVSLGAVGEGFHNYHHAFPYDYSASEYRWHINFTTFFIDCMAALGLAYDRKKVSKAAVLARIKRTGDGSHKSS

Mus musculus [1] = experiment: Toxicity in diet-induced obese chronic po dosed mouse; settings: in vivo
[2] = Half life in rat; type: ADME, organism-based; settings: in vivo
[3] = Oral bioavailability in rat; type: ADME, organism-based; settings: in vivo
Mus musculus [4] = experiment: Inhibition of stearoyl-CoA […] in high-carbohydrate diet-fed mouse liver dosed orally assessed as conversion of [14C]stearic acid to [14C]oleic acid; type: functional; settings: po
Procedure, shortened: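 Mice on a high-carbohydrate diet given compound PO, then IV 14C-stearic acid tracer 1 h later; livers collected 2 h after tracer and lipids analysed.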

Mus musculus [5] = experiment: Toxicity in DIO mouse assessed as partial eye closure at 5 mg/kg qd for 1 week; type: organism-based; set-up: dose 5 mg/kg; settings: in vivo, 168 h
[6] = Half life in mouse; type: ADME, organism-based; settings: in vivo
Cytochrome P450 2D6 [7] = target: T2, Cytochrome P450 2D6 (Homo sapiens, UniProt P10635); experiment: Inhibition of CYP2D6 up to 30 uM; type: ADME
Cytochrome P450 3A4 [8] = target: T3, Cytochrome P450 3A4 (Homo sapiens, UniProt P08684); experiment: Inhibition of CYP3A4 up to 30 uM; type: ADME
Mus musculus [9] = experiment: Toxicity in DIO mouse assessed as alopecia at 5 mg/kg qd for 1 week; type: organism-based; set-up: dose 5 mg/kg; settings: in vivo, 168 h
[10] = Oral bioavailability in mouse; type: ADME, organism-based; settings: in vivo
[11] = Bioavailability in rat at 10 mg/kg, po or 2 mg/kg, iv; type: ADME, organism-based; settings: in vivo
Procedure, shortened: (§1)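 Rats dosed 10 mg/kg PO and 2 mg/kg IV; plasma concentration sampled over time for parent and its acid metabolite; each time point is the average of two animals.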

Cytochrome P450 2D6 [12] = target: T2, Cytochrome P450 2D6; experiment: Inhibition of CYP2D6; type: ADME
[13] = Half life in rat at 10 mg/kg, po or 2 mg/kg, iv; type: ADME, organism-based; settings: in vivo; procedure, shortened: as §1
Cytochrome P450 3A4 [14] = target: T3, Cytochrome P450 3A4; experiment: Inhibition of CYP3A4; type: ADME
Rattus norvegicus = experiment: Stability in rat assessed as AUC of 6-(4-(2-(trifluoromethyl)phenoxy)piperidin-1-yl)pyridazine-3-carboxylic acid at 10 mg/kg, po; type: ADME, organism-based; set-up: dose 10 mg/kg, route oral; settings: in vivo; procedure, shortened: as §1
[15] = AUC in rat at 10 mg/kg, po; type: ADME, organism-based; set-up: dose 10 mg/kg, route oral; settings: plasma; procedure, shortened: as §1
[16] = AUC in rat at 2 mg/kg, iv; type: ADME, organism-based; set-up: dose 2 mg/kg, route intravenous; settings: plasma; procedure, shortened: as §1

T2 sequence (P10635 whole entry): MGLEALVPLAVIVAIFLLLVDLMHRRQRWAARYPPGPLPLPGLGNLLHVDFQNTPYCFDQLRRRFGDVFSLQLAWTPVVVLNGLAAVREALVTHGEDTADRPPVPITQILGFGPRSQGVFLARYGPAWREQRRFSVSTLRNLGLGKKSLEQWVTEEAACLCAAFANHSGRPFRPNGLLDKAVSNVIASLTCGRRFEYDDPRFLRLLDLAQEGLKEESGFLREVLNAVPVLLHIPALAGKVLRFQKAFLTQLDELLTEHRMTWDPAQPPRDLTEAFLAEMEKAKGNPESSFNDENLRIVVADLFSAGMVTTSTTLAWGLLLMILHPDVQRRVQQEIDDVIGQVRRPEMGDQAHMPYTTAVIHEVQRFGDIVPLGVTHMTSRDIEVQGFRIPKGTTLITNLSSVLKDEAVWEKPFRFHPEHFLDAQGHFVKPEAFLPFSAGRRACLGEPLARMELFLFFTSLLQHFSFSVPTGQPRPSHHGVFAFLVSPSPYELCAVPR
T3 sequence (P08684 whole entry): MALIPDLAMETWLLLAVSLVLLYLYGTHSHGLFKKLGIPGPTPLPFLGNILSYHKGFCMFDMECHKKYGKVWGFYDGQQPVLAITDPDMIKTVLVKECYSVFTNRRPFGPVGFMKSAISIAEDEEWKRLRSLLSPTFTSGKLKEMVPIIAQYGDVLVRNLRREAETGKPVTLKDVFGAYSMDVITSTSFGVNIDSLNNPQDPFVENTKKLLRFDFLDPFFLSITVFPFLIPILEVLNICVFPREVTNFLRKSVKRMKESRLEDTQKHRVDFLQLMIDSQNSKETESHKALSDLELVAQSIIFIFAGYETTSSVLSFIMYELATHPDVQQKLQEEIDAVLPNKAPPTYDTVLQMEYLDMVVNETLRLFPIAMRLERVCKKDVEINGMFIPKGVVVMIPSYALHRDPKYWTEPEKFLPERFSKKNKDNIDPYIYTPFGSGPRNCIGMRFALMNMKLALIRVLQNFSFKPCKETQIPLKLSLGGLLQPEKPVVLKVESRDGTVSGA

| SMILES | IC50 (Acyl-CoA desaturase 1) [nM] | further results |
| --- | --- | --- |
| c1cc(OC2CCN(c3ccc(-n4ccnc4)nn3)CC2)c2cc[nH]c2c1 | 162 |  |
| O=C(NCCC1CC1)c1ccc(N2CCN(C(=O)c3ccccc3C(F)(F)F)CC2)nn1 | 322 |  |
| CC(C)(C)c1nnc(-c2ccc(N3CCC(Oc4ccccc4C(F)(F)F)CC3)nn2)s1 | 710 |  |
| Oc1nnc(-c2ccc(N3CCC(Oc4ccccc4C(F)(F)F)CC3)nn2)s1 | 6.1 |  |
| CC(C)c1nnc(-c2ccc(N3CCC(Oc4ccccc4C(F)(F)F)CC3)nn2)s1 | 8.8 |  |
| COc1ccccc1OC1CCN(c2ccc(-n3ccnc3)nn2)CC1 | 543 |  |
| c1ccc(OC2CCN(c3ccc(-n4ccnc4)nn3)CC2)cc1 | 1890 |  |
| CC(C)c1nnc(-c2ccc(N3CCC(Oc4ccccc4C(F)(F)F)CC3)nn2)o1 | 3.9 |  |
| OCc1nnc(-c2ccc(N3CCC(Oc4ccccc4C(F)(F)F)CC3)nn2)o1 | 2.9 |  |
| Cc1nnc(-c2ccc(N3CCC(Oc4ccccc4C(F)(F)F)CC3)nn2)s1 | 2.3 | Activity (Mus musculus [1]): Toxic; half-life [2]: 6 h; bioavailability [3]: 38%; ED50 (Mus musculus [4]): 1 mg/kg; Activity (Mus musculus [5]): Toxic; half-life [6]: 6.4 h; inhibition (INH) (Cytochrome P450 2D6 [7]): Not Active; inhibition (INH) (Cytochrome P450 3A4 [8]): Not Active; Activity (Mus musculus [9]): Toxic; bioavailability [10]: 73% |
| Brc1ccccc1OC1CCN(c2ccc(-n3ccnc3)nn2)CC1 | 5 |  |
| Cc1cccc(OC2CCN(c3ccc(-n4ccnc4)nn3)CC2)c1 | 251 |  |
| Cc1ccc(OC2CCN(c3ccc(-n4ccnc4)nn3)CC2)cc1 | 527 |  |
| FC(F)(F)c1ccccc1OC1CCN(c2ccc(-n3ccnc3)nn2)CC1 | 4 | bioavailability [11]: 53%; IC50 (Cytochrome P450 2D6 [12]): 300 nM; half-life [13]: 1.2 h; IC50 (Cytochrome P450 3A4 [14]): 400 nM |
| FC(F)(F)c1cccc(OC2CCN(c3ccc(-n4ccnc4)nn3)CC2)c1 | 19 |  |
| FC(F)(F)c1ccc(OC2CCN(c3ccc(-n4ccnc4)nn3)CC2)cc1 | 371 |  |
| FC(F)(F)c1ccccc1OC1CCN(c2ccc(-c3nnco3)nn2)CC1 | 22 |  |

| SMILES | IC50 (Acyl-CoA desaturase 1) [nM] | further results |
| --- | --- | --- |
| O=C(NCCC1CC1)c1ccc(N2CCC(Oc3ccccc3C(F)(F)F)CC2)nn1 | 14 |  |
| c1cc2c(c(OC3CCN(c4ccc(-n5ccnc5)nn4)CC3)c1)CCC2 | 10 |  |
| NC(=O)c1ccc(N2CCC(Oc3ccccc3C(F)(F)F)CC2)nn1 | 16 | bioavailability [11]: 10%; half-life [13]: 0.54 h; AUC (Rattus norvegicus): 179 µM·h; AUC [15]: 0.9 µM·h; AUC [16]: 1.9 µM·h |
| O=C(O)c1ccc(N2CCC(Oc3ccccc3C(F)(F)F)CC2)nn1 | 10000 |  |
| CC(C)Cc1nnc(-c2ccc(N3CCC(Oc4ccccc4C(F)(F)F)CC3)nn2)o1 | 15 |  |
| CC(=O)c1ccccc1OC1CCN(c2ccc(-n3ccnc3)nn2)CC1 | 34 |  |
| c1cn(-c2ccc(N3CCC(Oc4ccc5c(c4)CCC5)CC3)nn2)cn1 | 62 |  |
| CC(C)(C)c1nnc(-c2ccc(N3CCC(Oc4ccccc4C(F)(F)F)CC3)nn2)o1 | 980 |  |
| CC(C)Cc1nnc(-c2ccc(N3CCC(Oc4ccccc4C(F)(F)F)CC3)nn2)s1 | 37 |  |
| Cc1nnc(-c2ccc(N3CCC(Oc4ccccc4C(F)(F)F)CC3)nn2)o1 | 6 |  |
| Brc1cccc(OC2CCN(c3ccc(-n4ccnc4)nn3)CC2)c1 | 23 |  |
| CCc1cccc(OC2CCN(c3ccc(-n4ccnc4)nn3)CC2)c1 | 38 |  |
| N#Cc1ccccc1OC1CCN(c2ccc(-n3ccnc3)nn2)CC1 | 236 |  |
| Cc1ccccc1OC1CCN(c2ccc(-n3ccnc3)nn2)CC1 | 39 |  |
| CCc1ccccc1OC1CCN(c2ccc(-n3ccnc3)nn2)CC1 | 4 |  |
| OCc1nnc(-c2ccc(N3CCC(Oc4ccccc4C(F)(F)F)CC3)nn2)s1 | 3.2 |  |
